According to the RNAGym collection of RNA variant scans (doi:10.1126/science.aae0568):
Fewer inactive variants are shown than the library holds.

B1: tRNA (parent)
chain: GUUCCGUUGGCGUAAUGGUAACGCGUCUCCCUCCUAAGGAGAAGACUGCGGGUUCGAGUCCCGUACGGAACG

Variants of: B1
Assay: yeast fitness relative to wild type (ratio to wild type); higher = fitter; tRNA-Arg(CCU), competitive growth, 37 C, YPD
Method in brief: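 A pool of Saccharomyces cerevisiae strains, each with a tRNA-Arg(CCU) gene variant at the native genomic locus, was competed in YPD at 37°C for 24 hours across six parallel replicates. The variants had been chemically synthesised at a 3% per-site mutation rate over 69 sites, and gene amplicons before and after competition were read by 100-nucleotide paired-end sequencing. Darwinian fitness relative to wild type rested on changes in genotype frequencies. Genotypes required ≥ 100 starting reads, and estimates < 0.5 were set to 0.5.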
With GUUCCGUUGGCGUAAUGGUAACGCGUCUCCCUCCUAAGGAGAAGACUGCGGGUUUGAGUCCCGUCCGGAACG the yeast fitness was 0.754. In the case of GUUCCGUUGGCGUAAUGGUAACGCGUCUCCCUCCUAAGGAGAAGACUGCGGGUUUGAGUCCCGUGCGGAACG, the yeast fitness is reported as 0.623. For GUUCCGUUGGCGUAAUGGUAACGCGUCUCCCUCCUAAGGAGAAGACUGCGGGUUGGAGUCCUGUACGGAACG, the yeast fitness was 0.626. Work on GUUCCGUUGGCGUAAUGGUAACGCGUCUCCCUCCUAAGGAGAAGACUGCGGGUUCAAGUCCCGUUCAGAACG yielded a yeast fitness of at most 0.5. GUUCCGUUGGCGUAAUGGUAACGCGUCUCCCUCCUAAGGAGAAGACUGCGGGUUUGAGUCCCAUAGGGAACG showed a yeast fitness of at most 0.5. Variant GUUCCGUUGGCGUAAUGGUAACGCGUCUCCCUCCUAAGGAGAAGACUGCGGGUUAGAGUCCCGUACGAAACG has a yeast fitness of 0.674. GUUCCGUUGGCGUAAUGGUAACGCGUCUCCCUCCUAAGGAGAAGACUGCGGGUUUGAGUACCGUUCGGAACG gave a yeast fitness of at most 0.5. Variant GUUCCGUUGGCGUAAUGGUAACGCGUCUCCCUCCUAAGGAGAAGACUGCGGGUUGGAGUCCCGUACGAAACG has a yeast fitness of 0.604. GUUCCGUUGGCGUAAUGGUAACGCGUCUCCCUCCUAAGGAGAAGACUGCGGGUUUAAGUCCCGUACGGAACG showed a yeast fitness of 0.735. In the case of GUUCCGUUGGCGUAAUGGUAACGCGUCUCCCUCCUAAGGAGAAGACUGCGGGUUGGAGUCCCGUACGGAACG, the yeast fitness is reported as 0.695. Work on GUUCCGUUGGCGUAAUGGUAACGCGUCUCCCUCCUAAGGAGAAGACUGCGGGUUUGAGUCCCGUACGGAACG yielded a yeast fitness of 0.721. For GUUCCGUUGGCGUAAUGGUAACGCGUCUCCCUCCUAAGGAGAAGACUGCGGGUUCAUGUCCCGUACGGAUCG, the yeast fitness was at most 0.5. With GUUCCGUUGGCGUAAUGGUAACGCGUCUCCCUCCUAAGGAGAAGACUGCGGGUUGGAGACCCAUACGGAACG the yeast fitness was 0.673. Variant GUUCCGUUGGCGUAAUGGUAACGCGUCUCCCUCCUAAGGAGAAGACUGCGGGUUUGAGUCACGUACGCAACG has a yeast fitness of at most 0.5. GUUCCGUUGGCGUAAUGGUAACGCGUCUCCCUCCUAAGGAGAAGACUGCGGGUUGGAGUCCCGUUCGGAACG gave a yeast fitness of 0.692. GUUCCGUUGGCGUAAUGGUAACGCGUCUCCCUCCUAAGGAGAAGACUGCGGGUUGGAGUCCCGUGCGGAACG gave a yeast fitness of 0.528. For GUUCCGUUGGCGUAAUGGUAACGCGUCUCCCUCCUAAGGAGAAGACUGCGGGUUGGAGUCCCGUCCGGAACG, the yeast fitness was 0.529. For GUUCCGUUGGCGUAAUGGUAACGCGUCUCCCUCCUAAGGAGAAGACUGCGGGUUACAGUCCCGUACCGAACG, the yeast fitness was 0.574. GUUCCGUUGGCGUAAUGGUAACGCGUCUCCCUCCUAAGGAGAAGACUGCGGGUUCAAGUCCCGUCCGGCACG showed a yeast fitness of at most 0.5. For GUUCCGUUGGCGUAAUGGUAACGCGUCUCCCUCCUAAGGAGAAGACUGCGGGUUUGCGUCCCGUACGGAACG, the yeast fitness was 0.584. GUUCCGUUGGCGUAAUGGUAACGCGUCUCCCUCCUAAGGAGAAGACUGCGGGUUUGGGUCCCGUACGGAACG showed a yeast fitness of 0.747. GUUCCGUUGGCGUAAUGGUAACGCGUCUCCCUCCUAAGGAGAAGACUGCGGGUUAGACUCCCGUAGGGAACG showed a yeast fitness of 0.623. GUUCCGUUGGCGUAAUGGUAACGCGUCUCCCUCCUAAGGAGAAGACUGCGGGUUGGAGUCCCGUAAGGAACG showed a yeast fitness of 0.546. Variant GUUCCGUUGGCGUAAUGGUAACGCGUCUCCCUCCUAAGGAGAAGACUGCGGGUUGGAGUCCCGUAUGGAACG has a yeast fitness of 0.585. Work on GUUCCGUUGGCGUAAUGGUAACGCGUCUCCCUCCUAAGGAGAAGACUGCGGGUUUGACUCCCGUACGGAACG yielded a yeast fitness of 0.842. Work on GUUCCGUUGGCGUAAUGGUAACGCGUCUCCCUCCUAAGGAGAAGACUGCGGGUUCAAGUUCCGUACGGAACG yielded a yeast fitness of 0.845. With GUUCCGUUGGCGUAAUGGUAACGCGUCUCCCUCCUAAGGAGAAGACUGCGGGUUUGAGUCCCGUACGGUACG the yeast fitness was 0.684. GUUCCGUUGGCGUAAUGGUAACGCGUCUCCCUCCUAAGGAGAAGACUGCGGGUUUGAGUCCCGUACGGGACG showed a yeast fitness of 0.802. GUUCCGUUGGCGUAAUGGUAACGCGUCUCCCUCCUAAGGAGAAGACUGCGGGUUUGAGUCCCGUACGGACCG gave a yeast fitness of 0.938. For GUUCCGUUGGCGUAAUGGUAACGCGUCUCCCUCCUAAGGAGAAGACUGCGGGUUUGAGUCCCGUACGGAUCG, the yeast fitness was 0.715. In the case of GUUCCGUUGGCGUAAUGGUAACGCGUCUCCCUCCUAAGGAGAAGACUGCGGGUUCAAGUCCUGUACGGAACG, the yeast fitness is reported as 0.967. With GUUCCGUUGGCGUAAUGGUAACGCGUCUCCCUCCUAAGGAGAAGACUGCGGGUUGGGGUCCCGUACGGAACG the yeast fitness was 0.638. GUUCCGUUGGCGUAAUGGUAACGCGUCUCCCUCCUAAGGAGAAGACUGCGGGUUGGCGUCCCGUACGGAACG showed a yeast fitness of 0.713. GUUCCGUUGGCGUAAUGGUAACGCGUCUCCCUCCUAAGGAGAAGACUGCGGGUUCAAGUCUGGUACGGAACG showed a yeast fitness of at most 0.5. Work on GUUCCGUUGGCGUAAUGGUAACGCGUCUCCCUCCUAAGGAGAAGACUGCGGGUUGGUGUCCCGUCCGGAACG yielded a yeast fitness of at most 0.5. With GUUCCGUUGGCGUAAUGGUAACGCGUCUCCCUCCUAAGGAGAAGACUGCGGGUUUGAGACCCGUACGGAUCG the yeast fitness was 0.524. With GUUCCGUUGGCGUAAUGGUAACGCGUCUCCCUCCUAAGGAGAAGACUGCGGGUUUGACUCCCGUACGGUACG the yeast fitness was 0.537. For GUUCCGUUGGCGUAAUGGUAACGCGUCUCCCUCCUAAGGAGAAGACUGCGGGUUCAAGUCCCGUGUGGAACG, the yeast fitness was 0.763.
